From ChEMBL document CHEMBL4513216, “Probing the Open Global Health Chemical Diversity Library for Multistage-Active Starting Points for Next-Generation Antimalarials” (ACS Infect Dis, 2020) come the findings set out here.

The nature of the data set: Toxicity liver stage against HepG2, at 10uM. Type of data set: cell-based. Details: test concentration 10 uM, cell line HepG2-A16-CD81EGFP. The conditions noted are these: human, HepG2-A16-CD81EGFP cells; read-out: INHIBITION
A digest of the protocol: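 Uninfected HepG2-A16-CD81EGFP cells, 3 × 10^3 per well, 1536-well, plated on prespotted compound at 10 μM final, parasite-free screening media added to match infected plates; puromycin 10 μM positive, DMSO 0.5% negative; run in parallel with 48 h PbLuc assay at 37 °C, 5% CO2; viability by CellTiter-Glo luminescence, normalized to controls.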

Each structure is given as a SMILES string.

For the compound `CS(=O)(=O)N1CCC[C@]2(C[C@@H](Oc3ncccc3F)CO2)C1`, the cytotoxicity at 10 µM came to 4.09%.
Then `Cc1cccc(CN2C(=O)C[C@H]3[C@@H]2CCN3Cc2nccs2)n1`, with -2.92%; and `CNC(=O)[C@@]12CCCN(c3ncccn3)[C@@H]1CN(c1ncc(C)cn1)C2`, with 3.97%.
Take `COc1cc(C(=O)NC(CC(=O)O)c2cccs2)cc(OC)c1C` (stereo unspecified): the cytotoxicity at 10 µM is -19.1%.
Then `Cc1ccccc1C(=O)Nc1ccc(OC2CCN(C)CC2)cc1`, with -1.57%; and `COCC(=O)N1CCN(Cc2nnc(C(C)(C)C)o2)CC1`, with 7.66%.
For `O=C(C1CC1)N1CCC(Nc2nc(O)cc(-c3ccsc3)n2)CC1` the value was 5.29%; for `CN1CCCCC1c1ccc(-n2ccnc2)nc1` (stereo unspecified), 5.01%.
For `O=C(Nc1ccccc1F)N(CCO)Cc1ccsc1` the value was 2.05%; for `O=C(NCCNc1ncccn1)c1ccc(Br)cc1`, -0.628%.
Take `Cc1cnn(CCCNC(=O)NCCC(=O)Nc2ccccc2)c1`: the cytotoxicity at 10 µM worked out at 2.72%.
Then `CCCN(CC)Cn1ncc2cn(-c3ccccc3)nc2c1=O`, with 1.44%; and `COCCN1CCCC(c2ncc(C(=O)N3CCOCC3)c(C)n2)C1` (stereo unspecified), with 0.893%.
For the compound `CN(Cc1ccc(F)cc1)S(=O)(=O)N1CCOCC1`, the cytotoxicity at 10 µM amounted to 2.35%.
Then `O=C(c1cnccn1)N1C[C@H]2CC[C@@H](C1)N(S(=O)(=O)c1cccnc1)C2`, with -2.03%.
For `Cc1nc2n(n1)CC(Nc1cc(C(F)(F)F)nc3ncnn13)CC2` (stereo unspecified) the value was -1.27%.
Regarding `CCOc1ccccc1C(=O)N1CCCC1c1ncc2c(n1)CCNC2` (stereo unspecified), the cytotoxicity at 10 µM was determined as 8.3%.
For `O=C(c1ccccc1)N1CCN(CC2CCOc3ccccc3C2)CC1` (stereo unspecified), the cytotoxicity at 10 µM is -0.966%.
Take `COc1ccc(OC)c(CNc2c(O)c(=O)c2=O)c1`: the cytotoxicity at 10 µM was found to be 7.08%.
`NC(=O)CC1CCN(Cc2ccccc2OCC(F)(F)F)CC1`: the cytotoxicity at 10 µM is -0.535%.
`CCN1CCN(S(=O)(=O)c2cc(C)c(Cl)cc2C)CC1`: the cytotoxicity at 10 µM is -3.89%.
Then `COc1ccccc1CC(=O)N1CCC(NCc2ccc(C)o2)CC1`, with -5.28%.
Take `CN(CCc1noc(C2CC2)n1)C(=O)C1(N2CCCC2)CCCC1`: the cytotoxicity at 10 µM was -146%.
In the case of `COC(=O)c1ccc(C2SCC(=O)Nc3ccsc32)cc1` (stereo unspecified), the cytotoxicity at 10 µM is -6.79%.
Then `Cc1cc(N)n(-c2ccc3nnc(C)n3n2)n1`, with 5.89%; and `COCCN1C[C@H]2CC[C@@]3(N=C(C)N(CC4CC4)C3=O)[C@H]2C1`, with -7.5%; and `COc1ccc(-n2cc(CNC(=O)c3ccccn3)nn2)cc1`, with -4.05%.
Then `COc1cccc(C2=CCN(CCN3CCCC3=O)CC2)c1`, with -10.6%; and `Cc1cnc(CCNC(=O)NCCOc2ncccc2Cl)s1`, with 9.18%.
As to `O=C(O)c1ccn(-c2ccccc2NS(=O)(=O)c2ccccc2)n1`, the cytotoxicity at 10 µM is 23%.
Then `CCOc1ccccc1N(C)C(=O)c1cscn1`, with -0.704%; and `COc1ccc(OC)c(CNCc2c(C(C)C)nn(C)c2N(C)C)c1`, with -5.89%.
For the compound `Cc1cncc(C(=O)N2CCCCC2c2nc(C)cs2)c1` (stereo unspecified), the cytotoxicity at 10 µM was -3.66%.
As to `CCn1ccnc1CN1CCN(c2ncnc3ccsc23)CC1C` (stereo unspecified), the cytotoxicity at 10 µM was 3.04%.
`Cc1ccc(-c2noc(C(O)CC(C)C)n2)nn1` (stereo unspecified): the cytotoxicity at 10 µM is -7.72%.
Then `COc1ccc(C(=O)N(c2ccc(OC)c(F)c2)C(C)C)cn1`, with -1.94%; and `Cc1csc(CN(CC2CCCO2)C(=O)c2cccnc2C)n1` (stereo unspecified), with 0.459%; and `CCN(CC)C(=O)c1ccn(COc2cccc(Cl)c2Cl)n1`, with 49.4%.
Then `CCN(Cc1nc(Cc2ccccc2)no1)C1CC1`, with 6.26%; and `CCN1CCN(c2ccc(C(=O)NCc3cc(C)no3)cc2F)CC1`, with 11.2%; and `COc1cc(-n2cccc2)c(Cl)cc1C(N)=O`, with -10.4%.
For `NC(=O)Nc1cccc(C(=O)N(Cc2ccncc2)C2CC2)c1` the value was -2.34%; for `O=C(NC1CCCC1)[C@H]1CC[C@@H]2[C@@H](CCN2c2ncc(F)cn2)O1`, 0.441%; for `Cc1nnc(NCc2cccc(OCC3CCCO3)c2)c(C#N)c1C` (stereo unspecified), -33.8%.
As for `CN(Cc1nnc(C2CC2)n1C)C1CCN(CCc2cnn(C)c2)C1` (stereo unspecified), the cytotoxicity at 10 µM is -4.02%.
`Cc1ccc(OCCN(C)C(=O)CCCC(N)=O)c(C)c1`: the cytotoxicity at 10 µM was 1.47%.
For `CCN1CCCC(CNC(=O)C2(c3cc(C)cc(C)c3)CCC2)C1` (stereo unspecified) the value was -10.7%.
Regarding `c1cnn([C@@H]2CN(Cc3nccs3)[C@@H]3CCCO[C@@H]32)c1`, the cytotoxicity at 10 µM worked out at 9.07%.
For `CN1CCCC2(CCN(c3cc(C(F)(F)F)nc(N(C)C)n3)C2)C1=O` (stereo unspecified) the value was 13.1%; for `NC(=O)c1ccc(NC(=O)Cn2cc(I)cn2)cc1`, 8.49%.
Then `O=C(NCc1ccc(Cl)s1)c1cc(CN2CCCC(O)C2)on1` (stereo unspecified), with -52.3%.
Then `Cc1nccc(-c2ccccc2)c1C(=O)N1CC[C@](C)(O)[C@H](C)C1`, with 3.41%.
With `CC(=O)N(C)C1CCN(c2ncc3c(n2)CCN3c2ccccc2)C1` (stereo unspecified), the cytotoxicity at 10 µM was -9.62%.
With `CCC(c1ccccc1)N1CCN(C(=O)c2cc(C(N)=O)c[nH]2)CC1` (stereo unspecified), the cytotoxicity at 10 µM amounted to 2.96%.
For `Cc1cc(C)cc(N2CC(c3nnc(N)s3)CC2=O)c1` (stereo unspecified) the value was 4.29%; for `Cc1cnccc1Cn1ccnc1C1CCOC1` (stereo unspecified), -2.53%; for `Cc1cc(C)n(CC(=O)N2CCC(NS(C)(=O)=O)CC2)n1`, 3.18%.
As to `CS(=O)(=O)NCCC1CCCCN1C(=O)NCc1ccccn1` (stereo unspecified), the cytotoxicity at 10 µM was -0.871%.
Then `COc1ccnc(N2CCN(C(=O)Cc3ccn(C(C)C)n3)CC2)n1`, with -16.2%; and `CCOc1ccc(C#N)cc1NC(=O)N1CCC(N2CCCC2)C1` (stereo unspecified), with -7.35%; and `Cc1cccc(C(=O)N2C[C@@H](C)[C@@]3(CCN(c4ccsc4)C3=O)C2)n1`, with -78.9%.
For `CCN1CCN(C2CCN(Cc3ncc(C(C)(C)C)o3)CC2)C1=O` the value was 2.05%; for `COCC1CN(S(=O)(=O)c2ccc(C)cc2)Cc2c1cnn2C` (stereo unspecified), -5.37%.
Then `CC(CN1CCCC1=O)NC(=O)NCc1ccccc1-n1cccn1` (stereo unspecified), with 3.33%; and `COc1cccc(Cn2ncnc2CNC(C)=O)c1`, with 0.15%; and `Cc1c(C(=O)NCC(F)(F)F)nnn1-c1ccccc1Cl`, with 2.37%.
With `COCCN1CCO[C@@H]2CN(C(=O)Cc3ccccc3)CC[C@@H]2C1`, the cytotoxicity at 10 µM amounted to 4.98%.
Then `c1ccc(-n2cnnc2CCCN2CCOCC2)cc1`, with -1.16%.
For `Cc1noc(CN(C)CC(c2cccs2)N2CCOCC2)n1` (stereo unspecified), the cytotoxicity at 10 µM is -0.524%.
Then `Cc1noc([C@H]2COC[C@H]3CN(C(=O)Cc4ccc(F)cc4)C[C@H]32)n1`, with -21.1%; and `C[C@]1(O)CCN(Cc2c[nH]cn2)C[C@@H]1Oc1cccc(F)c1`, with -5.72%.
For `Fc1cccc(C2(CNC3CCCNC3)CCOCC2)c1` (stereo unspecified), the cytotoxicity at 10 µM came out at 0.979%.
Regarding `CCC(=O)N1CCC2(CC1)C(c1cccnc1)CC(=O)N2CCOC` (stereo unspecified), the cytotoxicity at 10 µM is -94.1%.
For `Cc1cc(C(=O)NC2CCN(C(=O)Nc3cccnc3)CC2)c(C)o1` the value was 6.62%; for `OCCN1CCC(F)(F)C2(CCN(c3cccnc3)C2)C1` (stereo unspecified), -94.7%; for `COCCN1CCC(CNC(=O)c2cc(C)cc(C)c2)C1` (stereo unspecified), -7.32%.
As for `COc1ccc(N2CCN(CC(O)c3ccc(C)cc3C)CC2)cc1` (stereo unspecified), the cytotoxicity at 10 µM is 11.8%.
Then `CCCc1n[nH]c(C2CN(C(=O)c3cccc4cn[nH]c34)CCO2)n1` (stereo unspecified), with -4.81%; and `CCN(CC)CCn1cc(NC2CCN(C(C)(C)C)CC2)cn1`, with -6.53%.
As for `CC(C)N1CC(NC(=O)c2ccc(Cl)s2)CC1=O` (stereo unspecified), the cytotoxicity at 10 µM was -8.51%.
Consider `CN(C)Cc1cncc2c1CCN(Cc1ccoc1)C2`, for which the cytotoxicity at 10 µM was -103%.
Then `COc1ccc(CN2Cc3nnn(C)c3C(COCCN(C)C)C2)cc1` (stereo unspecified), with 5.26%.
For `CCc1nc(-c2noc3ccc(C(=O)NCCN(C)C)cc23)co1` the value was -150%.
For `Cc1noc(C)c1CN(Cc1cccnc1)C1CN2CCC1CC2` (stereo unspecified) the value was 1.91%; for `O=C(N1CCCCC1)N1CCN(CC(O)c2ccc(F)cc2)CC1` (stereo unspecified), -8.85%.
As for `Cc1cnc(CN(C)C2CCN(CC(=O)Nc3nncs3)C2)o1` (stereo unspecified), the cytotoxicity at 10 µM came to 1.76%.
In the case of `CCOC1CCN(C(=O)c2ccc(-n3ncc(C#N)c3N)cc2)CC1`, the cytotoxicity at 10 µM is -1.1%.
Take `Cc1cnn(CC2CN(CCCc3nc4ccccc4o3)CCO2)c1` (stereo unspecified): the cytotoxicity at 10 µM was -2.45%.
Then `Cn1cc(CN2CC[C@H]3C[C@H](c4nc(C5CC5)cs4)O[C@@H]3C2)cn1`, with -6.78%; and `c1cc2c(cc1-c1noc3c1CN(C1CCSC1)CC3)OCO2` (stereo unspecified), with -16.9%.
As for `CC(C)NC(=O)c1cc2c(nc1N(C)C)CCN(S(=O)(=O)C1CC1)CC2`, the cytotoxicity at 10 µM is -149%.
Regarding `FC(F)(F)c1cccc(CNc2nccc(C(F)(F)F)n2)c1`, the cytotoxicity at 10 µM is -19%.
Then `O=C(c1ccncn1)N1CCC[C@]2(C[C@@H](OCC3CC3)CO2)C1`, with -78.9%; and `O=C(N1CCCC1)N1CCO[C@H]2[C@@H](Oc3ccccn3)CC[C@@H]21`, with 8.95%; and `Cc1noc(C)c1CCC(=O)N1CCOCC1CC(=O)N1CCCC1` (stereo unspecified), with 0.282%.
Then `O=C1CC(c2ccncc2)C2(CCN(C(=O)c3ccc[nH]3)CC2)N1` (stereo unspecified), with 3.78%.
